PubChem BioAssay AID624406 (The Scripps Research Institute Molecular Screening Center, 2012)
Calls of active or inactive are those of the source.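 Rule for the calls: active = inhibition of radioligand binding at or above 50% in any panel; inactive = inhibition below 50%.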

Assays:
Assay in all cases: off-target binding at receptors and transporters, profiling panel, selectivity assay for HCV core dimerization inhibitor project, cell-based, radioligand binding, Ricerca panel (AID 624406)
[1] = molecular target: Delta-type opioid receptor (Homo sapiens) (UniProt P41143); conditions: Opiate delat1 (OP1, DOP), at 10 µM, hits give high values
Method in brief: (§1)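 Measure: percent inhibition of radioligand binding, negative values indicating enhanced binding; Controls: reference standards in each run; Repeats: duplicate measurements per compound.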

GABAA = conditions: central, at 10 µM, hits give high values
Method in brief: as §1

Prostanoid EP4 = conditions: at 10 µM, hits give high values
Method in brief: as §1

[2] = molecular target: 5-hydroxytryptamine receptor 2B (Homo sapiens) (UniProt P41595); conditions: Serotonin (5-Hydroxytryptamine) 5-HT2B, at 10 µM, hits give high values
Method in brief: as §1

[3] = molecular target: 5-hydroxytryptamine receptor 1A (Homo sapiens) (UniProt P08908); conditions: Serotonin (5-Hydroxytryptamine) 5-HT1A, at 10 µM, hits give high values
Method in brief: as §1

[4] = molecular target: Muscarinic acetylcholine receptor M3 (Homo sapiens) (UniProt P20309); conditions: at 10 µM, hits give high values
Method in brief: as §1

Dopamine D4.2 = conditions: at 10 µM, hits give high values
Method in brief: as §1

[5] = molecular target: Muscarinic acetylcholine receptor M1 (Homo sapiens) (UniProt P11229); conditions: at 10 µM, hits give high values
Method in brief: as §1

Melatonin MT1 = conditions: at 10 µM, hits give high values
Method in brief: as §1

Sigma 1 = conditions: at 10 µM, hits give high values
Method in brief: as §1

[6] = molecular target: Muscarinic acetylcholine receptor M2 (Homo sapiens) (UniProt P08172); conditions: at 10 µM, hits give high values
Method in brief: as §1

Purinergic P2Y = conditions: at 10 µM, hits give high values
Method in brief: as §1

Tachykinin NK1 = conditions: at 10 µM, hits give high values
Method in brief: as §1

Adrenergic beta1 = conditions: at 10 µM, hits give high values
Method in brief: as §1

Transporter, GABA = conditions: at 10 µM, hits give high values
Method in brief: as §1

[7] = molecular target: Beta-2 adrenergic receptor (Homo sapiens) (UniProt P07550); conditions: Adrenergic beta2, at 10 µM, hits give high values
Method in brief: as §1

Adenosine A3 = conditions: at 10 µM, hits give high values
Method in brief: as §1

Nicotinic Acetylcholine = conditions: at 10 µM, hits give high values
Method in brief: as §1

[8] = molecular target: Estrogen receptor (Homo sapiens) (UniProt P03372); conditions: Estrogen Eralpha, at 10 µM, hits give high values
Method in brief: as §1

[9] = molecular target: D(3) dopamine receptor (Homo sapiens) (UniProt P35462); conditions: Dopamine D3, at 10 µM, hits give high values
Method in brief: as §1

Calcium Channel L-Type = conditions: at 10 µM, hits give high values
Method in brief: as §1

[10] = molecular target: Neuropeptide Y receptor type 1 (Homo sapiens) (UniProt P25929); conditions: Neuropeptide Y Y1, at 10 µM, hits give high values
Method in brief: as §1

[11] = tested on: Transporter, Dopamine (DAT); conditions: at 10 µM, hits give high values
Method in brief: as §1

[12] = molecular target: D(1A) dopamine receptor (Homo sapiens) (UniProt P21728); conditions: Dopamine D1, at 10 µM, hits give high values
Method in brief: as §1

Endothelin ETA = conditions: at 10 µM, hits give high values
Method in brief: as §1

Adrenergic alpha1A = conditions: at 10 µM, hits give high values
Method in brief: as §1

[13] = tested on: Leukotriene, Cysteinyl CysLT1; conditions: at 10 µM, hits give high values
Method in brief: as §1

[14] = tested on: Transporter, Norepinephrine (NET); conditions: at 10 µM, hits give high values
Method in brief: as §1

GABAB1A = conditions: at 10 µM, hits give high values
Method in brief: as §1

[15] = tested on: Androgen (Testosterone) AR; conditions: at 10 µM, hits give high values
Method in brief: as §1

[16] = tested on: Voltage-dependent L-type calcium channel subunit beta-4 (Rattus norvegicus) + Pro-epidermal growth factor (Homo sapiens) + Estrogen receptor (Homo sapiens) + Glucocorticoid receptor (Homo sapiens) + 5-hydroxytryptamine receptor 1A (Homo sapiens) + Alpha-2A adrenergic receptor (Homo sapiens) + Adenosine receptor A3 (Homo sapiens) + Androgen receptor (Homo sapiens) + Muscarinic acetylcholine receptor M1 (Homo sapiens) + D(4) dopamine receptor (Homo sapiens) + Alpha-2A adrenergic receptor (Rattus norvegicus) + Sodium- and chloride-dependent GABA transporter 1 (Rattus norvegicus) + Endothelin receptor type B (Homo sapiens) + Histamine H2 receptor (Homo sapiens) + Endothelin-1 receptor (Homo sapiens) + Neuropeptide Y receptor type 1 (Homo sapiens) + B2 bradykinin receptor (Homo sapiens) + Sodium-dependent serotonin transporter (Homo sapiens) + Histamine H1 receptor (Homo sapiens) + Mu-type opioid receptor (Homo sapiens) + D(3) dopamine receptor (Homo sapiens) + Delta-type opioid receptor (Homo sapiens) + Kappa-type opioid receptor (Homo sapiens) + Glutamate receptor ionotropic, kainate 3 (Rattus norvegicus) + 5-hydroxytryptamine receptor 3A (Homo sapiens) + Melatonin receptor type 1A (Homo sapiens) + Neuropeptide Y receptor type 2 (Homo sapiens) + P2Y purinoceptor 1 (Rattus norvegicus) + Thyroid hormone receptor alpha (Rattus norvegicus) + Glutamate receptor ionotropic, NMDA 2B (Rattus norvegicus) + Sodium-dependent dopamine transporter (Homo sapiens) + Protein kinase C zeta type …; conditions: at 10 µM, hits give high values
Method in brief: as §1

Opiate mu (OP3, MOP) = conditions: at 10 µM, hits give high values
Method in brief: as §1

Calcium Channel N-Type = conditions: at 10 µM, hits give high values
Method in brief: as §1

Purinergic P2X = conditions: at 10 µM, hits give high values
Method in brief: as §1

[17] = molecular target: Alpha-2A adrenergic receptor (Homo sapiens) (UniProt P08913); conditions: Adrenergic alpha2A, at 10 µM, hits give high values
Method in brief: as §1

[18] = molecular target: Glucocorticoid receptor (Homo sapiens) (UniProt P04150); conditions: at 10 µM, hits give high values
Method in brief: as §1

[19] = molecular target: Neuropeptide Y receptor type 2 (Homo sapiens) (UniProt P49146); conditions: Neuropeptide Y Y2, at 10 µM, hits give high values
Method in brief: as §1

Adrenergic alpha1B = conditions: at 10 µM, hits give high values
Method in brief: as §1

[20] = tested on: Transporter, Serotonin (5-Hydroxytryptamine); conditions: at 10 µM, hits give high values
Method in brief: as §1

Glutamate Kainate = conditions: at 10 µM, hits give high values
Method in brief: as §1

[21] = molecular target: Kappa-type opioid receptor (Homo sapiens) (UniProt P41145); conditions: Opiate kappa (OP2, KOP), at 10 µM, hits give high values
Method in brief: as §1

Adenosine A1 = conditions: at 10 µM, hits give high values
Method in brief: as §1

Histamine H1 = conditions: at 10 µM, hits give high values
Method in brief: as §1

Endothelin ETB = conditions: at 10 µM, hits give high values
Method in brief: as §1

Interleukin IL-1 = conditions: at 10 µM, hits give high values
Method in brief: as §1

Thyroid Hormone = conditions: at 10 µM, hits give high values
Method in brief: as §1

[22] = tested on: Serotonin (5-Hydroxytryptamine) 5-HT3; conditions: at 10 µM, hits give high values
Method in brief: as §1

Dopamine D2S = conditions: at 10 µM, hits give high values
Method in brief: as §1

[23] = molecular target: Voltage-gated inwardly rectifying potassium channel KCNH2 (Homo sapiens) (UniProt Q12809); conditions: Potassium Channel hERG, at 10 µM, hits give high values
Method in brief: as §1

[24] = molecular target: Platelet-activating factor receptor (Homo sapiens) (UniProt P25105); conditions: Platelet Activating Factor (PAF), at 10 µM, hits give high values
Method in brief: as §1

Phorbol Ester = conditions: at 10 µM, hits give high values
Method in brief: as §1

Histamine H2 = conditions: at 10 µM, hits give high values
Method in brief: as §1

Imidazoline I2 = conditions: central, at 10 µM, hits give high values
Method in brief: as §1

Histamine H3 = conditions: at 10 µM, hits give high values
Method in brief: as §1

[25] = tested on: Epidermal Growth Factor (EGF); conditions: at 10 µM, hits give high values
Method in brief: as §1

Potassium Channel [KATP] = conditions: at 10 µM, hits give high values
Method in brief: as §1

Adenosine A2A = conditions: at 10 µM, hits give high values
Method in brief: as §1

Bradykinin B1 = conditions: at 10 µM, hits give high values
Method in brief: as §1

Glutamate NMDA = conditions: at 10 µM, hits give high values
Method in brief: as §1

Cannabinoid CB1 = conditions: at 10 µM, hits give high values
Method in brief: as §1

Rolipram = conditions: at 10 µM, hits give high values
Method in brief: as §1

Adrenergic alpha1D = conditions: at 10 µM, hits give high values
Method in brief: as §1

Bradykinin B2 = conditions: at 10 µM, hits give high values
Method in brief: as §1

Sequence of Neuropeptide Y receptor type 1 (Homo sapiens) (P25929 whole entry, looked up): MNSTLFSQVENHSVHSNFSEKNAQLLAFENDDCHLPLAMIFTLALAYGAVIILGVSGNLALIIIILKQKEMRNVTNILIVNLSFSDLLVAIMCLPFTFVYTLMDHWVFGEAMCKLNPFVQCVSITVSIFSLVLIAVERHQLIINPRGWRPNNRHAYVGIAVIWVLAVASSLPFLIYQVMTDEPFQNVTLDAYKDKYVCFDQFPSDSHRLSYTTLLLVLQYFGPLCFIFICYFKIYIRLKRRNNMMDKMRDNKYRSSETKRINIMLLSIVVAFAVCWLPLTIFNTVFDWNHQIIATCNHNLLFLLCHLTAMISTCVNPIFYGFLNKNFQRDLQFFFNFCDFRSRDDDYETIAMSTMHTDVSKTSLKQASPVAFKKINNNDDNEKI
Sequence of Muscarinic acetylcholine receptor M2 (Homo sapiens) (P08172 whole entry, looked up): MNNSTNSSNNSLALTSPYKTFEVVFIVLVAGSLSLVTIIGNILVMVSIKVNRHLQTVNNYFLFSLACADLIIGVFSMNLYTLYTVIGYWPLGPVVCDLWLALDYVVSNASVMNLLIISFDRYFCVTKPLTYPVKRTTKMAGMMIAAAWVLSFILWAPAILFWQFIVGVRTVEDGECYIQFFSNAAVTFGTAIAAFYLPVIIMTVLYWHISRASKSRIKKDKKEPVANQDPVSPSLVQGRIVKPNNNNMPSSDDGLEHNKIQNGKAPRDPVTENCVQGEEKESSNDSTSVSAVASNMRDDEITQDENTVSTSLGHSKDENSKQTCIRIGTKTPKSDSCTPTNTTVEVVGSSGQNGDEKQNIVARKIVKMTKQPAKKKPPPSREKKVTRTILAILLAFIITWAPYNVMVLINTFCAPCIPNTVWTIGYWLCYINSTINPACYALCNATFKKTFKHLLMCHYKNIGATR
Sequence of Glucocorticoid receptor (Homo sapiens) (P04150 whole entry, looked up): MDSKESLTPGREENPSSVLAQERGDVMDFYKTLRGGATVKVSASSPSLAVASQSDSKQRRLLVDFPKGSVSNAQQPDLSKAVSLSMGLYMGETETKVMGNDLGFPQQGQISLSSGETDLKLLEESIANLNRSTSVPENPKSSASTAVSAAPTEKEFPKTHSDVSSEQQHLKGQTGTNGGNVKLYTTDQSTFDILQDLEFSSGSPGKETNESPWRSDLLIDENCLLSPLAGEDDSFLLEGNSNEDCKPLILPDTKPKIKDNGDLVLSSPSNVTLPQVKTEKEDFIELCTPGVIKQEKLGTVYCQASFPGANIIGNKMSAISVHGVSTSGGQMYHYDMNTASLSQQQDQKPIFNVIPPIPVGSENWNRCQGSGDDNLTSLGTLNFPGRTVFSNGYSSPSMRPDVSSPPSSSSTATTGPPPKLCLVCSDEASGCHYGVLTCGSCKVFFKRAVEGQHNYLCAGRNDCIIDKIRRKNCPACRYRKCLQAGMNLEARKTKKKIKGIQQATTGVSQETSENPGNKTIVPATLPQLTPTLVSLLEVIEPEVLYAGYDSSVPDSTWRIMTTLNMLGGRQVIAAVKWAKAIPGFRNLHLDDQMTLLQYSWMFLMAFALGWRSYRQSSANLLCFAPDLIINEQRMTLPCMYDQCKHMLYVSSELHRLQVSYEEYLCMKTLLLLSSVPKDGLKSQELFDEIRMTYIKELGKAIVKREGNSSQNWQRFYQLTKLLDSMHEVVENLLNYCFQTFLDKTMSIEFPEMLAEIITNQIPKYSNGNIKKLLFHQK
Sequence of Delta-type opioid receptor (Homo sapiens) (P41143 whole entry, looked up): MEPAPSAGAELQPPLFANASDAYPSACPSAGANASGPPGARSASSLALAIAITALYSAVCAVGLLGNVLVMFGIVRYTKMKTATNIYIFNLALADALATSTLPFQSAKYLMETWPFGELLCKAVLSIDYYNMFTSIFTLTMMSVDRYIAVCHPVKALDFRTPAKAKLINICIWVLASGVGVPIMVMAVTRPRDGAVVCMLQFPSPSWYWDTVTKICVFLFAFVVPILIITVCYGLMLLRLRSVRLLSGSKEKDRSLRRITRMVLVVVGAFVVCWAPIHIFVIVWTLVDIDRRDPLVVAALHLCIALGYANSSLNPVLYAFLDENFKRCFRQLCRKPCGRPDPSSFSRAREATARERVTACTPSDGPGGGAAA
Sequence of Voltage-gated inwardly rectifying potassium channel KCNH2 (Homo sapiens) (Q12809 whole entry, looked up): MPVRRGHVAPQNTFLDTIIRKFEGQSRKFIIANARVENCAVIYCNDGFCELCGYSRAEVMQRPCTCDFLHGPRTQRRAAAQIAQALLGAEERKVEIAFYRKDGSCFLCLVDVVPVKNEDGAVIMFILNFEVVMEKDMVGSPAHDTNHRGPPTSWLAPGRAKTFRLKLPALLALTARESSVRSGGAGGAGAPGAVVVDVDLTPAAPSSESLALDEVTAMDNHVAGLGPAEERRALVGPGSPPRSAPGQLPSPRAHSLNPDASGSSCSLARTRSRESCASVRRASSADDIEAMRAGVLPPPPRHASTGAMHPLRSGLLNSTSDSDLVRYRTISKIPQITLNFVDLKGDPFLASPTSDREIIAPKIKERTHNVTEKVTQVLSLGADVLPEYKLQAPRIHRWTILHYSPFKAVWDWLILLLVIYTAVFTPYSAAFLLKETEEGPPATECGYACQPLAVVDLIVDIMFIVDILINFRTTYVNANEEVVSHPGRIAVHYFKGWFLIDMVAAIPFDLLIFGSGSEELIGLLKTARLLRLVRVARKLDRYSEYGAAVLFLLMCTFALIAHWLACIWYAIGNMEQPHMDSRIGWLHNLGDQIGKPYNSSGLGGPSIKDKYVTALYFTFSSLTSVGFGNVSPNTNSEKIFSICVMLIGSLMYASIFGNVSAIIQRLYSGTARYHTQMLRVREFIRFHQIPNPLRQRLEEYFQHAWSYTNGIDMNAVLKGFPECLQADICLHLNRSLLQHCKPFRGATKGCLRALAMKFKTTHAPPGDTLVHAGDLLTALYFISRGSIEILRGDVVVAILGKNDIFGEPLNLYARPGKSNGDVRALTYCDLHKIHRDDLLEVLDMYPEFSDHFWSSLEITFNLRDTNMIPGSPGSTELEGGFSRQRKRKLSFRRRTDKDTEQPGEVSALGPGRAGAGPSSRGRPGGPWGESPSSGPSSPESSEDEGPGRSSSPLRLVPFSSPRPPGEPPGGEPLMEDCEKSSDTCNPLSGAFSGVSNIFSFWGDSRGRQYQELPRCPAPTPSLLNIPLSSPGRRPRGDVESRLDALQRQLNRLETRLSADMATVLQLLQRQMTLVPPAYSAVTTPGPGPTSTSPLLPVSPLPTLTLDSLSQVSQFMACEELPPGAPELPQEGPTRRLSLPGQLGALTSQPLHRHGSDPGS
Sequence of D(3) dopamine receptor (Homo sapiens) (P35462 whole entry, looked up): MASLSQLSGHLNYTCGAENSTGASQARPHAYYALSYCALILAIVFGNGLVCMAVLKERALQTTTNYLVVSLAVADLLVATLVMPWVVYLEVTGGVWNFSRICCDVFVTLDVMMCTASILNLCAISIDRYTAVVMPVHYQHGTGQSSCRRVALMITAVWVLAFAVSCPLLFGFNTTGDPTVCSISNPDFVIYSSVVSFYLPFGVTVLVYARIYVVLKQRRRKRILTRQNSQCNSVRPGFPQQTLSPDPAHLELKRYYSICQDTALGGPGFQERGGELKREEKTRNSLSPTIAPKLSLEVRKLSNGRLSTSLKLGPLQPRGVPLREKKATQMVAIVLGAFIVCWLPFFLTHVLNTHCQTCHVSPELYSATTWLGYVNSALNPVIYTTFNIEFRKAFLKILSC
Sequence of Muscarinic acetylcholine receptor M3 (Homo sapiens) (P20309 whole entry, looked up): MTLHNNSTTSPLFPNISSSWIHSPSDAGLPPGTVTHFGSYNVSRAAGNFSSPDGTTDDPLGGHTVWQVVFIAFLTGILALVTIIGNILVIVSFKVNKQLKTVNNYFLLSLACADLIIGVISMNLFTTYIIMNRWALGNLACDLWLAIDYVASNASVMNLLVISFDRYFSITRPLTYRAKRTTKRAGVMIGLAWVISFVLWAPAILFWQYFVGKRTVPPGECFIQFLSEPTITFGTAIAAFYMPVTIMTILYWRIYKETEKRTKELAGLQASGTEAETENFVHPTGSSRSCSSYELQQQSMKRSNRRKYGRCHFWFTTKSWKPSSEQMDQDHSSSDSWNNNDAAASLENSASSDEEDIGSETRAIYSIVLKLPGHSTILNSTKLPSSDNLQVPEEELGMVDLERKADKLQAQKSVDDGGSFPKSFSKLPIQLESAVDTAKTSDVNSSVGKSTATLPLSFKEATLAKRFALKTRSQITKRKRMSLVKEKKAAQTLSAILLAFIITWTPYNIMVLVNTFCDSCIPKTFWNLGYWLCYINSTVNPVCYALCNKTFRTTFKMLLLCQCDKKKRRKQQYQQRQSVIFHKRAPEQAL
Sequence of 5-hydroxytryptamine receptor 1A (Homo sapiens) (P08908 whole entry, looked up): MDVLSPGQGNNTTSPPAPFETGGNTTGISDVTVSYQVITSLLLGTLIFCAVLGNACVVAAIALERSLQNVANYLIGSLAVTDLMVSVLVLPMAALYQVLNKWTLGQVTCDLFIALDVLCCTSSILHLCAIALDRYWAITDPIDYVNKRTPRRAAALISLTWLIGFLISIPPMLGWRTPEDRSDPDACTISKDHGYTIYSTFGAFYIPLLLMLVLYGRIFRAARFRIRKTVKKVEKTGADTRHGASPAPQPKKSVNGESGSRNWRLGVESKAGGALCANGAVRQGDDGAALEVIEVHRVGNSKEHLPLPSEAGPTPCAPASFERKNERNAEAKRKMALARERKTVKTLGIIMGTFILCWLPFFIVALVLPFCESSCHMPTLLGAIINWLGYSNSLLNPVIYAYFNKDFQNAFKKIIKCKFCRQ
Sequence of Neuropeptide Y receptor type 2 (Homo sapiens) (P49146 whole entry, looked up): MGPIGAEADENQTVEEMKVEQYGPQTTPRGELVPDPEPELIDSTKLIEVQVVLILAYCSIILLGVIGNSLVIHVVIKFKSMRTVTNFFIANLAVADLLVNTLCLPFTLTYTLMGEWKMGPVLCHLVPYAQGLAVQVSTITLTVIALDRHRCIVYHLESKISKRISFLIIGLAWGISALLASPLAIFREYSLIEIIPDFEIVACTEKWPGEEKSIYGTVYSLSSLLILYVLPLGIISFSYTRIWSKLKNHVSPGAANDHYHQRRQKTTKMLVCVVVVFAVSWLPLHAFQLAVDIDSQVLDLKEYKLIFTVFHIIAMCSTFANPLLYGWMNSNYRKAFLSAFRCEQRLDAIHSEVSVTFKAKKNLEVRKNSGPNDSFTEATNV

## Cc1ccc(Cc2c(C)nc3nc(SCC(=O)NCCN4CCNCC4)nn3c2C)cc1
[1]
  inhibition of radioligand binding: -3% (inactive)
GABAA; Flunitrazepam site
  inhibition of radioligand binding: 19% (inactive)
GABAA; Muscimol site
  inhibition of radioligand binding: 26% (inactive)
Prostanoid EP4
  inhibition of radioligand binding: 1% (inactive)
[2]
  inhibition of radioligand binding: 21% (inactive)
[3]
  inhibition of radioligand binding: 15% (inactive)
[4]
  inhibition of radioligand binding: 54%
Dopamine D4.2
  inhibition of radioligand binding: -1% (inactive)
[5]
  inhibition of radioligand binding: 42% (inactive)
Melatonin MT1
  inhibition of radioligand binding: 3% (inactive)
Sigma 1
  inhibition of radioligand binding: 12% (inactive)
[6]
  inhibition of radioligand binding: 49% (inactive)
Purinergic P2Y
  inhibition of radioligand binding: 3% (inactive)
Tachykinin NK1
  inhibition of radioligand binding: 24% (inactive)
Adrenergic beta1
  inhibition of radioligand binding: -2% (inactive)
Transporter, GABA
  inhibition of radioligand binding: 2% (inactive)
[7]
  inhibition of radioligand binding: 14% (inactive)
Adenosine A3
  inhibition of radioligand binding: 2% (inactive)
Nicotinic Acetylcholine
  inhibition of radioligand binding: 1% (inactive)
[8]
  inhibition of radioligand binding: -4% (inactive)
[9]
  inhibition of radioligand binding: 0% (inactive)
Calcium Channel L-Type; Benzothiazepine site
  inhibition of radioligand binding: 11% (inactive)
Calcium Channel L-Type; Dihydropyridine site
  inhibition of radioligand binding: 3% (inactive)
[10]
  inhibition of radioligand binding: 0% (inactive)
[11]
  inhibition of radioligand binding: 62%
[12]
  inhibition of radioligand binding: 6% (inactive)
Endothelin ETA
  inhibition of radioligand binding: -5% (inactive)
Adrenergic alpha1A
  inhibition of radioligand binding: 27% (inactive)
[13]
  inhibition of radioligand binding: -7% (inactive)
[14]
  inhibition of radioligand binding: 17% (inactive)
GABAB1A
  inhibition of radioligand binding: 7% (inactive)
[15]
  inhibition of radioligand binding: 7% (inactive)
[16]
  inhibition of radioligand binding: 1% (inactive)
Opiate mu (OP3, MOP)
  inhibition of radioligand binding: 11% (inactive)
Calcium Channel N-Type
  inhibition of radioligand binding: 5% (inactive)
Purinergic P2X
  inhibition of radioligand binding: 6% (inactive)
[17]
  inhibition of radioligand binding: 16% (inactive)
[18]
  inhibition of radioligand binding: 17% (inactive)
[19]
  inhibition of radioligand binding: -3% (inactive)
Adrenergic alpha1B
  inhibition of radioligand binding: 63%
[20]
  inhibition of radioligand binding: 16% (inactive)
Glutamate Kainate
  inhibition of radioligand binding: 16% (inactive)
[21]
  inhibition of radioligand binding: 18% (inactive)
Adenosine A1
  inhibition of radioligand binding: 9% (inactive)
Histamine H1
  inhibition of radioligand binding: 24% (inactive)
Endothelin ETB
  inhibition of radioligand binding: -1% (inactive)
Interleukin IL-1
  inhibition of radioligand binding: 13% (inactive)
Thyroid Hormone
  inhibition of radioligand binding: 5% (inactive)
[22]
  inhibition of radioligand binding: -4% (inactive)
Dopamine D2S
  inhibition of radioligand binding: 5% (inactive)
[23]
  inhibition of radioligand binding: 13% (inactive)
[24]
  inhibition of radioligand binding: 3% (inactive)
Phorbol Ester
  inhibition of radioligand binding: -1% (inactive)
Histamine H2
  inhibition of radioligand binding: 6% (inactive)
Imidazoline I2
  inhibition of radioligand binding: 31% (inactive)
Histamine H3
  inhibition of radioligand binding: 9% (inactive)
[25]
  inhibition of radioligand binding: 7% (inactive)
Potassium Channel [KATP]
  inhibition of radioligand binding: -11% (inactive)
Adenosine A2A
  inhibition of radioligand binding: -2% (inactive)
Bradykinin B1
  inhibition of radioligand binding: 5% (inactive)
Glutamate NMDA; Glycine site
  inhibition of radioligand binding: 10% (inactive)
Glutamate NMDA; Phencyclidine site
  inhibition of radioligand binding: 12% (inactive)
Glutamate NMDA; agonist site
  inhibition of radioligand binding: 3% (inactive)
Cannabinoid CB1
  inhibition of radioligand binding: 9% (inactive)
Rolipram
  inhibition of radioligand binding: 1% (inactive)
Adrenergic alpha1D
  inhibition of radioligand binding: 60%
Bradykinin B2
  inhibition of radioligand binding: -4% (inactive)
